Screening results as filed in PubChem.
Sampled rows, rich in hits. Any-hit rate of the full collection: about 1.8%.
CHRM4 agonist: CHRM4 agonism in calcium assay; P08173; CHO-K1 hM4/Gqi5, Fluo-8 calcium fluorescence; vehicle 0%, full acetylcholine response 100%; activation, % at 3 µM; actives 0.14% (n = 360,000);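 active = activation above the run mean over all test wells plus 3 SD, cut at about 32% in these data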;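 note: peak over basal fluorescence ratio per well then scaled between controls; 0% = DMSO wells and 100% = acetylcholine at EC100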
Target sequence (P08173 whole entry, looked up): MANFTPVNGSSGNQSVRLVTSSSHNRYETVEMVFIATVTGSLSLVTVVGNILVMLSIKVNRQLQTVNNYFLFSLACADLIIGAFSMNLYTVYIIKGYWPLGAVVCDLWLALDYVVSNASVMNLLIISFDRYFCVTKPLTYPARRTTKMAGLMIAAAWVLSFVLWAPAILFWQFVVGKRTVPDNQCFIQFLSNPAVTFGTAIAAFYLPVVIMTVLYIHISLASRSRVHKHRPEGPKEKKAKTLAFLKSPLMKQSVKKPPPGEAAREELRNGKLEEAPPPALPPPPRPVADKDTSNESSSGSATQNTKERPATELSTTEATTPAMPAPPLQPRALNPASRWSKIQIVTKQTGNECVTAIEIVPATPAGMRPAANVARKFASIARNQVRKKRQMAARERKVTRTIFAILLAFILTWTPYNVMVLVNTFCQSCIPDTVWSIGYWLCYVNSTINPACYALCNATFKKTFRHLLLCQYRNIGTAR
M5 ag: CHRM5 agonism in calcium assay; CHO-K1 hM5 cells, Fluo-8 calcium fluorescence; 0% DMSO wells, 100% maximal acetylcholine response; activation, % at 3 µM; actives 0.19% (n = 360,000);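 active = activation above the run's mean over test compounds plus 3 SD, cut at about 23% in these data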;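 note: signal is peak over basal fluorescence ratio across the kinetic read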
CHRM5 antagonist: antagonists of human muscarinic M5 receptor (CHRM5); P08912; CHO-hM5 cells, Fluo-8 calcium fluorescence, ACh EC80; inhibition, % at 3 µM; actives 0.59% (n = 360,000);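 active = inhibition above a per-plate cutoff, the mean of that plate's test compounds plus 3 SD, cut at about 27% in these data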;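 note: 0% = acetylcholine EC80 with DMSO and 100% = DMSO without agonist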
M4 antag: CHRM4 antagonism in calcium assay; P08173; CHO-hM4 cells, ACh EC80, Fluo-8 calcium fluorescence; inhibition, % at 3 µM; actives 0.73% (n = 360,000);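 active = inhibition above its plate's cutoff, the mean inhibition of sample wells plus 3 SD, cut at about 27% in these data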;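 note: 0% = acetylcholine EC80 with DMSO and 100% = DMSO without agonist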
CHRM4 PAM: positive allosteric modulators of human muscarinic M4 receptor | activation, % at 3 µM | actives 0.4% (n = 360,000) | AID 624126 | P08173 | CHO-K1 hM4/Gqi5, Fluo-8 calcium fluorescence, ACh EC20; 0% = ACh EC20, 100% = maximal ACh;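 active = activation above its plate's cutoff, the mean activation of sample wells plus 3 SD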
CHRM5 PAM: potentiates acetylcholine response at human M5 receptor. P08912. CHO-K1 hM5, Fluo-8 calcium, ACh EC20 PAM; 0% = ACh EC20, 100% = ACh EC100. activation, % at 3 µM. actives 0.3% (n = 360,000);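 active = activation above the run cutoff, the mean activation of all test compounds plus 3 SD, cut at about 18% in these data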
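Assay system – human M5 receptor in CHO-K1 cells · Read-out – % activation, ACh-normalized · Technique – Fluo-8 calcium fluorescence · Dosing – single-point, 3 µM nominal · Incubation – Fluo-8 loading 80 min at 37 °C plus 30 min room temperature · Repeats – singlicate, one well per test compound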
The depositor's hits bear a star; ! = a repeat was not active.

SMILES	CHRM4 agonist	M5 ag	CHRM5 antagonist	M4 antag	CHRM4 PAM	CHRM5 PAM
COc1cccc(S(=O)(=O)N(C)C[C@H]2OCc3cn(nn3)CCCC(=O)N([C@@H](C)CO)C[C@@H]2C)c1	0.2	1.2	7.1	-8.5	3.8	-4.5
O=C(Nc1ccc2cccnc2c1)c1ccc(Br)cc1	-1.8	0.8	9.4	-17.5	15.4*	1.1
Cc1ccc(S(=O)(=O)N2[C@H](CC(=O)c3cccs3)OC[C@@H]2C(C)C)cc1	0.8	-2.5	1.9	1.5	-1.8	-1.4
COc1ccc(CCNC(=O)CCS(=O)(=O)c2ccc3c(c2)NC(=O)CO3)cc1OC	0.4	-1.8	2.7	4.4	0.1	0.7
CCOc1ccccc1NC(=O)COC(=O)COc1c(Cl)cc(Cl)c2ccc(C)nc12	3.6	3.3	28.2*	3.4	4.0	33.7*
COc1cc(C2Nc3cc(Cl)c(S(N)(=O)=O)cc3S(=O)(=O)N2)cc(OC)c1OC (stereo not given)	-0.1	1.8	0.7	10.2	23.9*	5.7
O=C(/C=C/c1ccccc1)CC(O)(c1ccccc1)C(F)(F)F (stereo not given)	-2.0	-7.0	7.4	30.9*	-26.7	-5.0
COCCn1c(-c2ccc(OC)cc2)nc2ccccc21	1.4	-9.9	0.9	3.2	1.1	2.6
COc1ccccc1OCc1ccc(C(=O)N2CCOCC2)o1	1.2	-1.1	0.3	-26.0	3.1	-3.5
O=C(N/N=C/c1c(Nc2cccc(C(F)(F)F)c2)nc2ccccn2c1=O)c1ccccc1[N+](=O)[O-]	-0.1	2.6	-4.2	-8.7	1.3	3.3
CC(=O)OCCn1c2nc(=O)[nH]c(=O)c-2nc2cc(C)c(C)cc21	229.5*	417.5*	42.0*	37.4*	-18.3	-29.6
C[N+]1(C)CCCC(OC(=O)C(O)(c2ccccc2)c2ccccc2)C1 (stereo not given)	0.0	-1.6	98.9*	98.6*	-16.8	-18.6
COc1ccc(C2CC3(CC(C)(C)NC(SC)=N3)Oc3cc(O)cc(C)c32)cc1 (stereo not given)	48.9*	5.2	1.1	-7.2	-8.3	-7.9
O=C(NCC(c1ccco1)N1CCCC1)c1ccc(S(=O)(=O)Nc2ccc(F)cc2)cc1 (stereo not given)	10.5	-2.0	7.9	6.1	-6.2	-13.6
COc1ccc(F)cc1S(=O)(=O)n1nnc2ccccc21	1.4	-10.2	-0.5	-18.1	21.6*	16.3
COc1cc(C2NC(=O)N(C)C(C)=C2C(=O)OCc2ccccc2)cc(Br)c1O (stereo not given)	3.0	0.2	-9.6	-5.8	14.4*	4.3
COCCNC(=O)C1(C)CCCN(C(=O)c2ccc3c(c2)CCO3)C1 (stereo not given)	1.7	2.6	-1.5	-6.0	7.7	-0.1
CC1Oc2ccccc2N(CC(=O)NC2CC2)C1=O (stereo not given)	2.1	-2.8	9.6	-14.7	-3.1	-2.4
CN1CCN(C(c2cccc(Cl)c2)c2ccccc2Cl)CC1 (stereo not given)	3.2	-4.2	87.3*	63.8*	-16.2	-18.4
O=C(Cc1c(F)cccc1Cl)NNC(=S)Nc1ccc(S(=O)(=O)Nc2ncccn2)cc1	0.1	-3.6	-4.5	-31.6	13.5	-6.3
CC[C@]12c3[nH]c4ccc(OC)cc4c3CCN1C(=O)C(CC(=O)NCc1ccc(OC)c(OC)c1)C[C@@H]2C(=O)N1CCN(C(=O)C2CC2)CC1 (stereo not given in full)	-0.6	0.8	-12.9	29.1*	-11.8	3.4
O=C(Nc1c(C(=O)C2CC2)oc2ccccc12)c1ccc(Cl)cc1	1.7	0.3	-4.9	1.3	25.6*	10.0
COc1cc(Br)cc(/C=N/NC(=O)Cc2ccc(C(F)(F)F)cc2[N+](=O)[O-])c1O	0.8	-0.1	2.8	-3.2	4.9	-9.2
C[n+]1c2cc(N)ccc2cc2ccc(N)cc21	93.6*	43.6*	19.0	27.0*!	-15.8	-8.8
Cc1ccccc1N(CC(=O)N1CCc2ccccc2C1)S(C)(=O)=O	0.6	-6.3	0.8	-2.4	2.2	9.2
SMILES	CHRM4 agonist	M5 ag	CHRM5 antagonist	M4 antag	CHRM4 PAM	CHRM5 PAM
Cc1ccc2nc3n(c(=O)c2c1)-c1ncccc1C(=O)NC3Cc1ccccc1 (stereo not given)	3.1	1.1	3.2	-3.4	3.9	-0.5
CN(CCOC(=O)C1c2ccccc2Oc2ccccc21)C(C)(C)C	1.1	-5.6	98.3*	99.0*	-22.5	-23.1
COc1ccc(C(=O)N2CCN(S(=O)(=O)c3ccc(Br)cc3)CC2)cc1	7.3	-2.2	16.1	5.7	-4.6	-9.1
COCC1COS(=O)(=O)NC1(C)C (stereo not given)	1.4	-1.6	3.7	1.2	3.9	6.9
O=[N+]([O-])c1ccccc1S(=O)(=O)N1CCN(C2CCN(Cc3ccccc3)CC2)CC1	0.9	-8.7	16.3	29.1*	-13.7	-10.5
O=C1N[C@@H](Cc2c[nH]c3ccccc23)C(=O)N[C@H]1Cc1ccccc1	1.4	0.7	-12.3	-4.4	5.4	5.7
O=C(NNC(=O)c1ccc(Oc2ccc(C3SCCS3)cc2)o1)c1ccc(Cl)cc1	17.8	2.4	16.8	27.4*	-33.9	-22.8
O=C(Nc1ccccc1)Nc1cccc(C(F)(F)F)c1	15.7	4.3	39.7*	3.5	-11.9	-17.1
Cc1ccccc1C(=O)N1CCN(c2ccc(NC(=O)CSc3ccc(Cl)cc3)cc2)CC1	19.2	4.3	21.4	26.8*	-11.5	-15.6
O=C(Nc1ccncc1)c1ccc(-c2ccccc2)cc1	14.4	5.1	33.5*	19.6	-12.1	-28.7
CCOC(=O)C(=O)Nc1ccc(OC)c(Cl)c1	2.4	-3.0	5.2	-3.3	23.1*	0.5
O=C(Nc1cccnc1Cl)C1CCCN(c2ncnc3c2nc2n3CCCCC2)C1 (stereo not given)	3.1	-5.4	-15.4	-35.1	17.7*	3.6
c1ccc(Cn2c(-c3ccccc3)c[n+]3c2SCCC3)cc1	0.2	-18.4	96.2*	96.5*	-16.1	-27.8
COc1cc(/C=C2\S/C(=N/S(=O)(=O)c3ccc(C)cc3)NC2=O)c([N+](=O)[O-])cc1OC	-0.3	-1.0	-5.2	13.0	4.3	7.2
O=C1CCCN1CCCNCC(O)c1ccccc1 (stereo not given)	0.8	-1.6	12.4	-5.9	4.7	2.1
O=C(N/N=C/c1ccc(Cl)cc1Cl)c1n[nH]c2c1CCCC2	1.1	-3.8	-4.1	-11.9	26.4*	2.5
N#CC1=C(N2CCCCC2)c2cc3c(n2C1=O)CCCC3	2.3	-4.5	12.9	30.5*	-19.1	-2.6
